Data reported in ChEMBL document CHEMBL2434834, “Synthesis of pyrido[2,1-a]isoquinolin-4-ones and oxazino[2,3-a]isoquinolin-4-ones: new inhibitors of mitochondrial respiratory chain” (Eur J Med Chem, 2013).

Experiment: Inhibition of NADH oxidase in beef heart sub-mitochondrial particles by UV-spectrophotometric analysis
Parameters: species or system Bos taurus
Summary of the method: (§1)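 Inverted beef-heart submitochondrial particles were made by extensive sonication of frozen-thawed mitochondria and stored at -70 °C at 28 mg/mL protein (Bradford). After incubation with inhibitor, particles were diluted to […] in 50 mM potassium phosphate pH 7.4 with 1 mM EDTA, at 22 °C with NADH. Aerobic NADH oxidation was followed at 340 nm (ε 6.22 mM⁻¹ cm⁻¹), with rates taken from the linear decrease at increasing inhibitor concentrations.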

| SMILES | IC50 [nM] |
| --- | --- |
| COc1cc2c(cc1OC)C1(Cc3ccccc3)OC(C)=CC(=O)N1CC2 (stereo not given) | 1530 |
| COc1cc2c(cc1OC)C1(C)OC(C)=CC(=O)N1CC2 (stereo not given) | 1360 |
| COc1cc2c(cc1OC)-c1cc(C)cc(=O)n1CC2 | 8230 |
| COc1cc2c(cc1OC)C1(C)OC(c3ccccc3)=CC(=O)N1CC2 (stereo not given) | 1320 |
| COc1cc2c(cc1OC)-c1cc(-c3ccco3)cc(=O)n1CC2 | 12500 |
| COc1cc2c(cc1OC)C1(C)OC(c3ccco3)=CC(=O)N1CC2 (stereo not given) | 900 |
| Cc1cc2n(c(=O)c1)CCc1cc(O)c(O)cc1-2 | 3440 |
| COc1cc2c(cc1OC)-c1c(-c3ccccc3Br)c(C)cc(=O)n1CC2 | 4240 |
| COc1cc2c(cc1OC)C1(Cc3ccccc3Br)OC(C)=CC(=O)N1CC2 (stereo not given) | 1390 |
| COc1cc2c(cc1OC)-c1c(-c3ccccc3)c(C)cc(=O)n1CC2 | 4690 |
| COc1cc2c(cc1OC)-c1cc(-c3ccccc3)cc(=O)n1CC2 | > 30000 |
| C=C(C)[C@H]1Cc2c(ccc3c2O[C@@H]2COc4cc(OC)c(OC)cc4[C@@H]2C3=O)O1 [ROTENONE] | 5.1 |

Experiment: Inhibition of NADH oxidase in beef heart sub-mitochondrial particles after 5 mins
Parameters: species or system Bos taurus
Summary of the method: as §1

| SMILES | IC50 [nM] |
| --- | --- |
| CC(C)Cc1cnc(CC(C)C)c(=O)[nH]1 | 13000 |
| COc1cc(O)c2nc3n(c(=O)c2c1)-c1ccccc1C(=O)N1CCC[C@@H]31 | 2500 |
| COc1ccc2nc3n(c(=O)c2c1)-c1ccccc1C(=O)N1CCC[C@@H]31 | 1500 |
